Test results reported in ChEMBL document CHEMBL4699398, “The synthesis and biological evaluation of sanguinarine derivatives as anti-non-small cell lung cancer agents” (RSC Med Chem, 2020).
Activity calls are given as the source filed them. The rule behind the calls is not given here.

What was measured:
[1] = test system: NCI-H1975; test: Induction of cell cycle arrest in human H1975 cells assessed as accumulation in G2/M phase at 3 uM incubated for 24 hrs by […] propidium iodide staining based flow cytometry (reference value: 21.00 %); format: functional
[2] = test system: NCI-H1975; test: Induction of cell cycle arrest in human H1975 cells assessed as accumulation in G0/G1 phase at 3 uM incubated for 24 hrs by […] propidium iodide staining based flow cytometry (reference value: 62.86 %); format: functional
[3] = test system: A549; test: Induction of apoptosis in human A549 cells assessed as increase in cleaved caspase-9 level at 0.1 to 3 uM incubated for 24 hrs by Western blot analysis; format: functional, cell-based; conditions: dose microM 0.1-3, time 24.0 hrs
Outline: (§1)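 After treatment, cells harvested and lysed in RIPA buffer; equal protein loaded on 12% SDS-PAGE and transferred to PVDF; blocked in 5% milk 2 h at room temperature; primary antibodies (AKT, p-AKT, cleaved caspase-3, cleaved caspase-9, PARP; GAPDH loading control) overnight at 4 °C; HRP secondaries 2 h at room temperature; chemiluminescent detection.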

[4] = test system: A549; test: Induction of cell cycle arrest in human A549 cells assessed as accumulation in G2/M phase at 1 uM incubated for 24 hrs by […] propidium iodide staining based flow cytometry (reference value: 22.46 %); format: functional
[5] = test system: A549; test: Induction of apoptosis in human A549 cells assessed as late apoptotic cells at 1 uM after 48 hrs by Annexin V-FITC/7-AAD staining based flow cytometric method (reference value: 2.94 %); format: functional
[6] = test system: A549; test: Induction of apoptosis in human A549 cells assessed as increase in cleaved caspase-3 level at 0.1 to 3 uM incubated for 24 hrs by Western blot analysis; format: functional, cell-based; conditions: dose microM 0.1-3, time 24.0 hrs; outline: as §1
[7] = test system: A549; test: Induction of apoptosis in human A549 cells assessed as necrotic cells at 3 uM after 48 hrs by Annexin V-FITC/7-AAD staining based flow cytometric method (reference value: 0.70 %); format: functional
[8] = test system: A549; test: Induction of cell cycle arrest in human A549 cells assessed as accumulation in G0/G1 phase at 1 uM incubated for 24 hrs by […] propidium iodide staining based flow cytometry (reference value: 63.11 %); format: functional
[9] = test system: NCI-H1975; test: Induction of apoptosis in human H1975 cells assessed as late apoptotic cells at 3 uM after 48 hrs by Annexin V-FITC/7-AAD staining based flow cytometric method (reference value: 4.63 %); format: functional
[10] = test system: A549; test: Induction of apoptosis in human A549 cells assessed as viable cells at 3 uM after 48 hrs by Annexin V-FITC/7-AAD staining based flow cytometric method (reference value: 93.10 %); format: functional; conditions: read-out: Activity
[11] = test system: A549; test: Induction of apoptosis in human A549 cells assessed as early apoptotic cells at 3 uM after 48 hrs by Annexin V-FITC/7-AAD staining based flow cytometric method (reference value: 3.26 %); format: functional
[12] = test system: NCI-H1975; test: Induction of cell cycle arrest in human H1975 cells assessed as accumulation in G0/G1 phase at 0.3 uM incubated for 24 hrs by […] propidium iodide staining based flow cytometry (reference value: 62.86 %); format: functional
[13] = test system: NCI-H1975; test: Induction of apoptosis in human H1975 cells assessed as increase in cleaved caspase-3 level at 0.1 to 3 uM incubated for 24 hrs by Western blot analysis; format: functional, cell-based; conditions: dose microM 0.1-3, time 24.0 hrs; outline: as §1
[14] = test system: A549; test: Induction of cell cycle arrest in human A549 cells assessed as accumulation in S phase at 1 uM incubated for 24 hrs by […] propidium iodide staining based flow cytometry (reference value: 14.16 %); format: functional
[15] = test system: A549; test: Induction of cell cycle arrest in human A549 cells assessed as accumulation in S phase at 0.3 uM incubated for 24 hrs by […] propidium iodide staining based flow cytometry (reference value: 14.16 %); format: functional
[16] = test system: A549; test: Induction of apoptosis in human A549 cells assessed as viable cells at 0.3 uM after 48 hrs by Annexin V-FITC/7-AAD staining based flow cytometric method (reference value: 93.10 %); format: functional; conditions: read-out: Activity
[17] = test system: NCI-H1975; test: Induction of apoptosis in human H1975 cells assessed as necrotic cells at 0.3 uM after 48 hrs by Annexin V-FITC/7-AAD staining based flow cytometric method (reference value: 0.85 %); format: functional
[18] = test system: NCI-H1975; test: Induction of apoptosis in human H1975 cells assessed as increase in phosphorylated Akt level at 0.1 to 3 uM incubated for 24 hrs by Western blot analysis; format: functional, cell-based; conditions: dose microM 0.1-3, time 24.0 hrs; outline: as §1
[19] = test system: A549; test: Induction of apoptosis in human A549 cells assessed as early apoptotic cells at 1 uM after 48 hrs by Annexin V-FITC/7-AAD staining based flow cytometric method (reference value: 3.26 %); format: functional
[20] = test system: NCI-H1975; test: Induction of apoptosis in human H1975 cells assessed as increase in cleaved caspase-9 level at 0.1 to 3 uM incubated for 24 hrs by Western blot analysis; format: functional, cell-based; conditions: dose microM 0.1-3, time 24.0 hrs; outline: as §1
[21] = test system: NCI-H1975; test: Induction of cell cycle arrest in human H1975 cells assessed as accumulation in G0/G1 phase at 1 uM incubated for 24 hrs by […] propidium iodide staining based flow cytometry (reference value: 62.86 %); format: functional
[22] = test system: A549; test: Induction of apoptosis in human A549 cells assessed as late apoptotic cells at 0.3 uM after 48 hrs by Annexin V-FITC/7-AAD staining based flow cytometric method (reference value: 2.94 %); format: functional
[23] = test system: NCI-H1975; test: Induction of apoptosis in human H1975 cells assessed as early apoptotic cells at 0.3 uM after 48 hrs by Annexin V-FITC/7-AAD staining based flow cytometric method (reference value: 6.50 %); format: functional
[24] = test system: NCI-H1975; test: Induction of apoptosis in human H1975 cells assessed as viable cells at 0.3 uM after 48 hrs by Annexin V-FITC/7-AAD staining based flow cytometric method (reference value: 88.02 %); format: functional; conditions: read-out: Activity
[25] = test system: A549; test: Induction of cell cycle arrest in human A549 cells assessed as accumulation in G0/G1 phase at 0.3 uM incubated for 24 hrs by […] propidium iodide staining based flow cytometry (reference value: 63.11 %); format: functional
[26] = test system: NCI-H1975; test: Induction of apoptosis in human H1975 cells assessed as viable cells at 1 uM after 48 hrs by Annexin V-FITC/7-AAD staining based flow cytometric method (reference value: 88.02 %); format: functional; conditions: read-out: Activity
[27] = test system: A549; test: Induction of apoptosis in human A549 cells assessed as increase in Akt level at 0.1 to 3 uM incubated for 24 hrs by Western blot analysis; format: functional, cell-based; conditions: dose microM 0.1-3, time 24.0 hrs; outline: as §1

CN1c2c(ccc3cc4c(cc23)OCO4)-c2ccc3c(c2C1N1CCOCC1)OCO3 (configuration not stated)
Activity [1]: 13.21% | Activity [2]: 77.7% | Activity [3]: Active | Activity [4]: 14.29% | Activity [5]: 9.4% | Activity [6]: Active | Activity [7]: 1.65% | Activity [8]: 70.03% | Activity [9]: 90.5% | viability at 3 µM [10]: 0.71% | Activity [11]: 3.91% | Activity [12]: 62.04% | Activity [13]: Active | Activity [14]: 15.64% | Activity [15]: 14.84% | viability at 0.3 µM [16]: 79.4% | Activity [17]: 0.98% | Activity [18]: Active | Activity [19]: 8.03% | Activity [20]: Active | Activity [21]: 67.32% | Activity [22]: 6.92% | Activity [23]: 10.94% | viability at 0.3 µM [24]: 82.5% | Activity [25]: 64.85% | viability at 1 µM [26]: 67.4% | Activity [27]: Active
